# Measurements of several laboratories.
# Protocols differ between the studies behind these lines.
# Target: Serine/threonine-protein kinase Nek4 (NEK4, Homo sapiens, UniProt P51957)
SMILES,test,system,setting,quantity,value
N#CCCc1ccc2c(c1)-c1[nH]c3ccc([N+](=O)[O-])cc3c1CC(=O)N2,cell-free assay,,0.5 µM,remaining signal,104%
Cc1c(NC(=O)c2cc(C(N)=O)nc3cc(F)ccc23)c(C(F)(F)F)nn1Cc1ccc(C#N)cc1,"cell-free assay, competition with immobilised ligand",,1 µM,remaining binding,92%
CC(C)(O)[C@H]1CC[C@H](Nc2ccc3ncc(-c4cccc(C(F)(F)F)c4)n3n2)CC1,"enzyme activity, inhibitor",,1 µM,remaining activity,84.3%
Cc1sc(C(=O)NC2COC2)cc1-n1cc(NC(=O)Nc2c(F)cccc2Cl)cn1,"enzyme activity, inhibitor",,10 µM,remaining activity,75.5%
Nc1ncnc2occ(-c3ccc(NC(=O)Nc4cc(C(F)(F)F)ccc4F)cc3)c12,"cell-free assay, inhibitor",,20 µM,remaining signal,2.8%
Cc1ccc(C(=O)Nc2ccc(CN3CCN(C)CC3)c(C(F)(F)F)c2)cc1C#Cc1cnc2cccnn12,"enzyme activity, inhibitor",,23.5 nM,remaining activity,61%
CS(=O)(=O)N1CCCC(NC(=O)[C@H](CCC2CCCCC2)NC(=O)c2ccc(CNC(=O)c3cnc4ccccn34)cc2)C1 (stereo partly shown),"cell-free assay, competition with immobilised ligand",,0.1 µM,remaining binding,100%
COc1cc(Cl)c(C(=O)N[C@@H](CN[C@H]2CC[C@@H](N)CC2)Cc2ccc(C#N)cc2)cc1-c1ccc(CN[C@H](C)c2ccc(C)cc2)o1,"enzyme activity, inhibitor",,1 µM,remaining activity,106%
COc1cc2c(N3CCN(C(=O)Nc4ccc(OC(C)C)cc4)CC3)ncnc2cc1OCCCN1CCCCC1,cell-free assay,,0.5 µM,remaining signal,90.3%
COc1cccc2c(NCc3ccccc3)nc(-n3c(N)nc4ccccc43)nc12,"target engagement in cells, inhibitor, chemoproteomics",,20 mM,inhibition,-7.4%
CC(C)(C)c1nc2c(s1)c1nc(N)ncc1c1ccc(NS(=O)(=O)c3c(F)cccc3F)c(F)c12,"enzyme activity, inhibitor, radiometric",,1 µM,remaining activity,96%
CCN1CCN(Cc2ccc(NC(=O)c3ccc(C)c(/C=C/c4cnc5[nH]ccc5c4OC)c3)cc2C(F)(F)F)CC1,"target engagement in cells, inhibitor, chemoproteomics",A-375,50 nM,inhibition,-31%
CN(C)C1CCN(CC#Cc2nn(C3CCCC3)c3nc(NCc4ccccc4)ncc23)C1 (stereo not shown),"enzyme activity, inhibitor, FRET",,10 µM,inhibition,12%
COCCOc1nc(-c2ccc(Cl)nc2)nc2c1CN(C(=O)c1ncn3ccccc13)CC2,"cell-free assay, competition with immobilised ligand",,0.1 µM,remaining binding,100%
CCCCNc1ncc2c(-c3ccc(F)cc3)nn(C[C@H]3CC[C@H](N)CC3)c2n1,"target engagement in cells, inhibitor, chemoproteomics",,20 mM,inhibition,-16.7%
C[C@@]1(Cc2ccc(C#N)cc2)C(=O)N(c2cc(Cl)cc(Cl)c2)c2ncc(C(=O)NC3(c4nc(C5CCC5)no4)CC3)n21,"cell-free assay, competition with immobilised ligand",,1 µM,remaining binding,12%
COc1cc2ncnc(Nc3ccc(Oc4ccccc4)cc3C)c2cc1OC,"enzyme activity, inhibitor",,1 µM,inhibition,1%
O=C(Nc1cnc(Oc2ccc(F)cc2)nc1)N1CCc2ncccc2[C@@H]1c1ccc(F)cc1,"cell-free assay, competition with immobilised ligand",,1 µM,remaining binding,79%
O=C(Nc1cnn(-c2csc(C(=O)NC3COC3)c2)c1)Nc1c(F)cccc1Cl,"enzyme activity, inhibitor",,5 µM,remaining activity,90.8%
